Experiment [1] addresses T1, Sodium-dependent dopamine transporter (Rattus norvegicus, UniProt P23977). Nature of the experiment: Binding affinity for [3H]DA (Dopamine transporter) uptake by striated synaptosomes. It is filed as subcellular, Brain. In short, it runs like this: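 Striatal synaptosomes in Krebs-Ringer-HEPES (125 mM NaCl, 4.8 mM KCl, 1.2 mM MgSO4, 25 mM HEPES, pH 7.4). After 30 min drug preincubation, [3H]DA was added at about 5 nM. Uptake lasted 5 min and ended by rapid filtration. […] Ki was derived by Cheng–Prusoff with Kd 57 nM. Values are the mean of 2–3 experiments.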

Experiment [2] addresses T2, Sodium-dependent serotonin transporter (Rattus norvegicus, UniProt P31652). Nature of the experiment: Binding affinity for Serotonin transporter was determined by [3H]5-HT (serotonin) uptake by striated synaptosomes. Format: subcellular, Brain.
Experiment [3] deals with T1, Sodium-dependent dopamine transporter. Briefly: (§1) Inhibitory activity on dopamine transporters of rat striated membranes using [3H]- mazindol. In a few lines:
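Striatal membrane homogenate was added to tubes holding drug and about 4 nM [3H]mazindol in Krebs-Ringer-HEPES (pH 7.4). Incubation was 1 h at 4 °C, followed by filtration.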

Experiment [4] has the same target. Nature of the experiment: Binding affinity of compound on dopamine transporters of rat striated membranes using [3H]- mazindol. It is filed as cell membranes, Membrane. In short, it runs like this:
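Striatal membrane homogenate was added to tubes holding drug and about 4 nM [3H]mazindol in Krebs-Ringer-HEPES (pH 7.4). Incubation was 1 h at 4 °C, followed by filtration. […] Values are the mean of 2–3 experiments.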

For experiment [5] the target is unchanged. Nature of the experiment: Inhibitory activity determined for [3H]DA (Dopamine transporter) uptake by striated synaptosomes. Format: subcellular, Brain.
The target in experiment [6] is T2, Sodium-dependent serotonin transporter. Nature of the experiment: Inhibitory activity against Serotonin transporter was determined for [3H]5-HT (serotonin) uptake by striated synaptosomes. It is filed as subcellular, Brain.
Experiment [7] has as its target Monoamine transporters; serotonin & dopamine (Rattus norvegicus) (UniProt P31652+P23977). Nature of the experiment: Ratio of Ki value for 5-HT to that of DA. Format: protein assay.
The target in experiment [8] is T1, Sodium-dependent dopamine transporter. The experiment is described as §1. This is another data set of the same source.
The target is the same in experiment [9]. Briefly: Inhibitory activity on dopamine transporter of rat striated membranes using [3H]- mazindol.

The Ki is a dissociation constant, usually derived from enzyme kinetics or from competition with a known ligand. A higher Ki goes with lower affinity. In general, IC50 refers to the concentration that inhibits the measured activity by half.

T1 sequence (P23977 whole entry): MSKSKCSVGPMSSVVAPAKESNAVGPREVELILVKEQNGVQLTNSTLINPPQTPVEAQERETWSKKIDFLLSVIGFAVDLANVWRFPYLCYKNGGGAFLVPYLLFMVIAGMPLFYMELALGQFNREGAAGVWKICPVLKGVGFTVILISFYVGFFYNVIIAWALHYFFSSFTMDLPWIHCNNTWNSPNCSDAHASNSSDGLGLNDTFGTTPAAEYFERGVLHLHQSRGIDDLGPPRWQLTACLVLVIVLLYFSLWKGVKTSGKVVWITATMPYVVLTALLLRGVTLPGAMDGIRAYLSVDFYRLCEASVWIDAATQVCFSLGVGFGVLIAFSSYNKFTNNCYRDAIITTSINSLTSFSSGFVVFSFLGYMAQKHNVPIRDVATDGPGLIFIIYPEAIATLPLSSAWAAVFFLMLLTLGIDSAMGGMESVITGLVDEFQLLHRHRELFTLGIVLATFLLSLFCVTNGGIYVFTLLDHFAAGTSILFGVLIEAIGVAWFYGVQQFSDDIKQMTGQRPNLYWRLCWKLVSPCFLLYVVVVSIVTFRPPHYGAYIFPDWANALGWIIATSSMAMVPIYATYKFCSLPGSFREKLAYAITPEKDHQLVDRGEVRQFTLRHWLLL
Chain of Monoamine transporters; serotonin & dopamine (Rattus norvegicus) (P23977 whole entry, looked up): as the sequence (P23977 whole entry) above
Chain of Monoamine transporters; serotonin & dopamine (Rattus norvegicus) (P31652 whole entry, looked up): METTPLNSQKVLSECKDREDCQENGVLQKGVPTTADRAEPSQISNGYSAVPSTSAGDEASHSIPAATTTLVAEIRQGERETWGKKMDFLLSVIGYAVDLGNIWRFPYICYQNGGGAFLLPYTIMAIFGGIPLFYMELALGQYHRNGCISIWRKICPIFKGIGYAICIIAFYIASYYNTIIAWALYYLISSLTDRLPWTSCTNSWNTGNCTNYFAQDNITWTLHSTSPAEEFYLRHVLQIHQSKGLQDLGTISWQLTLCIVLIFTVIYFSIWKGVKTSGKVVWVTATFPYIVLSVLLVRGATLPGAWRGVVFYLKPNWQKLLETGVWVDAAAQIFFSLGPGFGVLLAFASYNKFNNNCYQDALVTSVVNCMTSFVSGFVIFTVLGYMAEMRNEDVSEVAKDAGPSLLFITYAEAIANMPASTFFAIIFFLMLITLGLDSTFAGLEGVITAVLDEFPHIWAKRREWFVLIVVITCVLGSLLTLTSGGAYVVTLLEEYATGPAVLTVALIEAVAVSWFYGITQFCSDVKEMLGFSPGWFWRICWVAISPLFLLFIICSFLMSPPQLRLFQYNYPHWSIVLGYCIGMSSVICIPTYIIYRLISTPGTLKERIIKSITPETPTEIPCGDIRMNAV
T2 sequence (P31652 whole entry): as the sequence (P31652 whole entry, looked up) above

In the case of `CN1C2CC[C@@H]1C[C@@H](c1ccccc1)[C@H]2c1ccccc1`, the inhibitory constant (Ki) in experiment [1] turned out to be 11.7 nM; in [2], 753 nM; in experiment [4] it was 13.8 nM. Also, the IC50 in [3] was 26.6 nM; in experiment [5], 12.6 nM; in [6], 823 nM. Besides, the Uptake ratio in experiment [7] amounted to 64.3.

As for `CCC[C@H]1C(c2ccccc2)C[C@H]2CCC1N2C` (stereo not given in full), the Ki in experiment [1] was found to be 6.89 nM; in experiment [2], 86.8 nM; in experiment [4], 12.2 nM. Moreover, the IC50 in experiment [3] amounted to 23.1 nM; in experiment [5], 7.46 nM; in experiment [6], 95.4 nM. The Uptake ratio in [7] was 12.6.

With `CCCC[C@H]1C2CC[C@H](C[C@H]1c1ccc(C)cc1)N2C`, the results for the Ki in experiment [1], in experiment [2] and in [4] were 10.1 nM, 51 nM and 11.4 nM, respectively. Besides, the IC50 in experiment [3] was determined as 21.6 nM; in [5] it was 10.9 nM; in experiment [6] it was 55.8 nM. Besides, the Uptake ratio in [7] came out at 5.1.

Turning to `CN1C2CC[C@@H]1CC(c1ccccc1)[C@@H]2c1ccccc1` (stereo not given in full) [listing 1 of 2 here], the Ki in experiment [1] is 28.9 nM; in experiment [2], 1100 nM; in experiment [4], 49.9 nM. Further, the IC50 in [3] was determined as 96.5 nM; in [5] it was 31.1 nM; in experiment [6], 1200 nM.

As for `CCC[C@H]1C(c2ccc(F)cc2)C[C@H]2CCC1N2C` (stereo not given in full), the Ki was 1.99 nM in experiment [1], 21.7 nM in [2] and 5.28 nM in [4]. Further, the IC50 in [3] came out at 10 nM; in experiment [5], 2.16 nM; in [6], 23.7 nM. In [7], the Uptake ratio is 10.9.

`CN1C2CC[C@@H]1CC(c1ccccc1)[C@@H]2c1ccccc1` (stereo not given in full) [listing 2 of 2 here]: the Uptake ratio in experiment [7] amounted to 38.1.

Consider `CCC[C@H]1C2CC[C@H](C[C@H]1c1ccc(F)cc1)N2C`, for which the figures for the Ki in [1], in experiment [2] and in [4] were 12.1 nM, 99.6 nM and 21.1 nM, respectively. In addition, the IC50 was found to be 37.1 nM in experiment [3], 13.1 nM in [5] and 109 nM in experiment [6]. Besides, the Uptake ratio in experiment [7] came to 8.2.

For `CCCC[C@H]1C(c2ccc(C)cc2)C[C@H]2CCC1N2C` (stereo not given in full), the Ki is 1.31 nM in [1], 15.1 nM in [2] and 1.82 nM in experiment [4]. Also, the IC50 in experiment [3] turned out to be 3.43 nM; in experiment [5] it was 1.42 nM; in [6], 16.5 nM. Also, the Uptake ratio in experiment [7] was 11.5.

`CN1C2CC[C@@H]1CC(c1ccccc1)[C@@H]2c1ccccc1` (mixture of isomers): the IC50 in [8] was found to be 28 nM.

As for `CCC[C@H]1C2CC[C@H](C[C@H]1c1ccc(C)cc1)N2C`, the Ki in experiment [1] is 11.8 nM; in experiment [2] it was 50.1 nM; in experiment [4] it was 8.91 nM. In addition, the concentration for half-maximal inhibition (IC50) in [3] came out at 18.2 nM; in experiment [5] it was 12.8 nM; in experiment [6], 54.8 nM. Besides, the Uptake ratio in experiment [7] came to 4.25.

Regarding `Cc1ccc([C@@H]2C[C@H]3CCC([C@@H]2c2ccccc2)N3C)cc1`, the results for the Ki in [1], in experiment [2] and in experiment [4] were 4.16 nM, 287 nM and 2.87 nM, respectively. In addition, the IC50 in experiment [3] came out at 5.55 nM; in experiment [5], 4.48 nM; in experiment [6] it was 314 nM. Moreover, the Uptake ratio in experiment [7] turned out to be 68.9.

In the case of `Cc1ccc(C2C[C@H]3CCC([C@H]2c2ccccc2)N3C)cc1` (stereo not given in full), the Ki was found to be 2.87 nM in experiment [1], 73.8 nM in experiment [2] and 2.58 nM in experiment [4]. The IC50 in [3] came to 4.98 nM; in [5] it was 3.09 nM; in [6], 80.8 nM. Further, the Uptake ratio in [7] was 25.7.

Regarding `CCC[C@H]1C2CC[C@H](C[C@H]1c1ccccc1)N2C`, the Ki in experiment [1] is 30.2 nM; in [2], 389 nM; in [4], 74.9 nM. Moreover, the IC50 came out at 141 nM in [3], 32.6 nM in experiment [5] and 427 nM in experiment [6]. Further, in experiment [7], the Uptake ratio is 12.9.

In the case of `COC(=O)[C@@H]1C2CC[C@H](C[C@@H]1c1ccc(C)cc1)N2C`, the Ki in [1] turned out to be 6.92 nM; in [4] it was 5.76 nM. For the same compound, the IC50 in [9] was 10.5 nM; in [5], 7.47 nM.

As to `CCC[C@H]1C(c2ccc(C)cc2)C[C@H]2CCC1N2C` (stereo not given in full), the Ki in experiment [1] was 1.1 nM; in [2], 10.3 nM; in experiment [4], 1.57 nM. Further, the IC50 was found to be 2.97 nM in experiment [3], 1.19 nM in experiment [5] and 11.3 nM in experiment [6]. Moreover, the Uptake ratio in experiment [7] turned out to be 9.35.

Consider `COC(=O)[C@H]1C(c2ccccc2)C[C@H]2CCC1N2C` (stereo not given in full), for which the Ki in experiment [1] was determined as 53.7 nM; in experiment [4], 89.4 nM. Further, the IC50 in experiment [3] is 163 nM; in [5] it was 57.9 nM.

For the compound `CN1C2CC[C@@H]1C[C@@H](c1ccc(F)cc1)[C@H]2c1ccccc1`, the Ki is 4.58 nM in experiment [1], 122 nM in experiment [2] and 6 nM in [4]. In addition, the IC50 in experiment [3] stood at 11.4 nM; in [5] it was 4.95 nM; in experiment [6], 134 nM. Moreover, the Uptake ratio in [7] amounted to 26.6.

Values taken from ChEMBL document CHEMBL1131420 (J Med Chem, 1998).
